Where two headings read alike, the source gives them in different places.

By Papp is commonly meant a coefficient for how fast a substance crosses the barrier. Low values mean slow passage, high ones fast passage. For orientation: Km means the substrate concentration at which the rate is half of its maximum.

One data set deals with Ochrobactrum sp. FrEM. The data set can be described thus: Biodegradation of glyphosate by Ochrobactrum sp. FrEM. Type of data set: cell-based. Conditions: after 4.5 days, OD600 ≈ 0.8, 30 °C, pH 7.
A further data set has as its system single bacterial cell. The method in brief:
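Calculated rather than measured: the liposome-derived Papp was scaled to a single cell using an estimated cell surface area of ≈3 μm² and membrane thickness δ (one 4 nm membrane for Gram-positive, two 4 nm membranes for Gram-negative), giving a concentration-gradient-dependent influx.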

Data set [1] is classed as physicochemical. The following applies: not told.
The test system of data set [2] is active glyphosate transporter. The following applies: cited from earlier work.

For the compound `O=C(O)CNCP(=O)(O)O` [glyphosate, N-(phopshomethyl)glycine], the “maximum glyphosate degradation rate (dn/dt)deg-cell” value in the data set with Ochrobactrum sp. FrEM was −1.7 × 10^–21 mol·s^–1·cell^–1. Besides, the “calculated maximum membrane permeation rate (dnout/dt)cell-perm-max” value is on record as −6.5 × 10^–22 mol·s^–1·cell^–1 with single bacterial cell (glyphosate concentration of 1 μM); −7.5 × 10^–20 mol·s^–1·cell^–1 in the data set with single bacterial cell (pH 7, 0.12 mM glyphosate, compared with Ochrobactrum sp. FrEM); −1.9 × 10^–18 mol·s^–1·cell^–1 in the data set on single bacterial cell (pH 7, 3 mM glyphosate, [Sin] = 0, compared with Achromobacter sp. MPS 12A). Moreover, the “maximum permeation rate higher than degradation rate” value in the data set on single bacterial cell (pH 7, 3 mM, versus degradation rate of Achromobacter sp. MPS 12A) is given as 2 orders of magnitude. In addition, the Papp at 20 mM in data set [1] (pH 4.1) was 420 ×10⁻⁶ cm/s; in data set [1] (pH 7) it was 37 ×10⁻⁶ cm/s. The “uptake rate of active glyphosate transporter (dnout/dt)cell-transport” value in data set [2] is on record as −1.8 × 10^–21 mol·s^–1·cell^–1. In addition, the Km in data set [2] (read-out: affinity constant KM for glyphosate uptake) is 125 µM.

The record behind these values is article PMC7193547 (Environmental Science & Technology, 2018).
